Assays:
[1] = target: Kappa-type opioid receptor (Rattus norvegicus) (UniProt P34975); assay: Tested for the antagonism of kappa opioid receptor diuresis at a dose of 0.08 mg/kg subcutaneously; type: functional, organism-based; design: dose 0.08 mg/kg
How it was run: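 Male Long-Evans hooded rats (350-500 g), bremazocine HCl 0.08 mg/kg sc to induce diuresis, test antagonist sc at once on opposite side; metabolism cages, urine volume at 2 and 5 h. Three rats per dose, doses varied 2-fold; AD50 = dose halving 5-h urination.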

[2] = target: Kappa-type opioid receptor (Mus musculus) (UniProt P33534); assay: Antagonism of opioid analgesia using a mouse writhing model to block U-50,488 ([…]) induced kappa-opioid receptor subcutaneously; type: functional, organism-based
[3] = target: T1, Mu-type opioid receptor (Rattus norvegicus, UniProt P33535); assay: Binding affinity towards mu-opioid receptor by displacement of [3H]NAL at 10 nM from rat brain homogenates; type: tissue-based
[4] = target: T1, Mu-type opioid receptor; assay: Binding affinity towards mu-opioid receptor by displacement of [3H]NAL at 100 nM from rat brain homogenates; type: tissue-based
[5] = target: Mu-type opioid receptor (Mus musculus) (UniProt P42866); assay: Antagonism of opioid analgesia using a mouse writhing model to block morphine ([…]) induced mu-opioid receptor (subcutaneously dosed); type: functional, organism-based
[6] = target: T1, Mu-type opioid receptor; assay: Binding affinity towards mu opioid receptor by displacement of [3H]NAL from rat brain homogenates; type: tissue-based
[7] = target: Kappa-type opioid receptor (Cavia porcellus, UniProt P41144); assay: Binding affinity towards kappa-opioid receptor by displacement of [3H]-EKC at from guinea pig cortical tissue
Sequence of Kappa-type opioid receptor (P41144 whole entry): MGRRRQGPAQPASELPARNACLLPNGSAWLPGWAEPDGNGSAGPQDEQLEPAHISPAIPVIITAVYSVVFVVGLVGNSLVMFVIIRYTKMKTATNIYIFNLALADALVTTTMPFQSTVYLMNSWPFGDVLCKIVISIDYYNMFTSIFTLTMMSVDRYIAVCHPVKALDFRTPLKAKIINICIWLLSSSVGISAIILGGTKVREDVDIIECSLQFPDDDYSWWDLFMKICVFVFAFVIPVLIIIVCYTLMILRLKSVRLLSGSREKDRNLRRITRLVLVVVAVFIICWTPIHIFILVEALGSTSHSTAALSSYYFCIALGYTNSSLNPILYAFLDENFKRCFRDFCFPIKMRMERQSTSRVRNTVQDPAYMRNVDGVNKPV

Sequence of Kappa-type opioid receptor (Rattus norvegicus) (P34975 whole entry): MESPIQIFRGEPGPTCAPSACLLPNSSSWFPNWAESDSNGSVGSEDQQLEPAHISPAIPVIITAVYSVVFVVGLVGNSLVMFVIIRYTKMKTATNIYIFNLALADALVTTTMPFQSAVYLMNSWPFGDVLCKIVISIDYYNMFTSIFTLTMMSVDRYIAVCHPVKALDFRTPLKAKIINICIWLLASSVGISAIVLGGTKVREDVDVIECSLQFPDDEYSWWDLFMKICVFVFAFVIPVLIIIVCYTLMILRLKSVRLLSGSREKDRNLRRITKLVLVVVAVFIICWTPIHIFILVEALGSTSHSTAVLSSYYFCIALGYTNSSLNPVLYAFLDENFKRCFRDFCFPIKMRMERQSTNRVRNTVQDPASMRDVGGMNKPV
Sequence of Kappa-type opioid receptor (Mus musculus) (P33534 whole entry): as the sequence (P34975 whole entry) above, with E11D, A17S, P51S, V308A counted along it
T1 sequence (P33535 whole entry): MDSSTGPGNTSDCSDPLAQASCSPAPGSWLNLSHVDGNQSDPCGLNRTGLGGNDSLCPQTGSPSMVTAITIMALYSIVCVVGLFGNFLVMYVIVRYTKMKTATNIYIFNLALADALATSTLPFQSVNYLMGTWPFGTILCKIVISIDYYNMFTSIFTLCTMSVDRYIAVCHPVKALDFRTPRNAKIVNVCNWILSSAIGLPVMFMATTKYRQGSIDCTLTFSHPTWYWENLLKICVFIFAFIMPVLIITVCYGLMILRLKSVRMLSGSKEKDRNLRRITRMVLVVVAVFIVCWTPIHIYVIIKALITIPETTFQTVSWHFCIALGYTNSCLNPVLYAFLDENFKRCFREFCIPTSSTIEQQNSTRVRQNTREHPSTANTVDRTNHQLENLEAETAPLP
Sequence of Mu-type opioid receptor (Mus musculus) (P42866 whole entry): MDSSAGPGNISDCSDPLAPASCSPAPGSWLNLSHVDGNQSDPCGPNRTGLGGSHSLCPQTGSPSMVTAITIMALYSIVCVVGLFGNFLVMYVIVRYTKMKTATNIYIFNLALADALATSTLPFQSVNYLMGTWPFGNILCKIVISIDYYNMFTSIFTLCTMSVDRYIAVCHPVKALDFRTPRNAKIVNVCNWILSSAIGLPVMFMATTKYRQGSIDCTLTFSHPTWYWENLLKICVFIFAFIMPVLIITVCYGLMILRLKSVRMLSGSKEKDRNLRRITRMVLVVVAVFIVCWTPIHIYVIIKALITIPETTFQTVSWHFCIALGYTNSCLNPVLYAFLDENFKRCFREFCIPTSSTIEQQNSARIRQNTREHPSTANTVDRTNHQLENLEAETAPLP

| Compound | AD50 [1] [mg/kg] | AD50 [2] [mg/kg] | Ki [3] [µM] | Ki [4] [µM] | AD50 [5] [mg/kg] | Ki [6] [µM] | Ki [7] [µM] |
| --- | --- | --- | --- | --- | --- | --- | --- |
| C[C@H]1CN(CC(O)Cc2ccccc2)CC[C@@]1(C)c1cccc(O)c1 (some centres undefined) | 3.7 | 0.85 | 0.088 | 0.1 | 0.27 |  |  |
| C[C@H]1CN(CCC(=O)c2ccccc2)CC[C@@]1(C)c1cccc(O)c1 (stereo in doubt; 6) [listing 1 of 2 here] |  |  |  |  |  | 0.0054 | 0.208 |
| C[C@H]1CN(CCOc2ccccc2)CC[C@@]1(C)c1cccc(O)c1 | 3 | > 40 |  |  | 0.14 | 0.0013 | 0.057 |
| C[C@H]1CN(CCC(=O)c2ccccc2)CC[C@@]1(C)c1cccc(O)c1 (stereo in doubt; 6) [listing 2 of 2 here] | 3.2 | 4.5 |  |  | 0.14 |  |  |
| C[C@H]1CN(CCCc2cccc(Cl)c2)CC[C@@]1(C)c1cccc(O)c1 | 11 | > 1.25 | 0.089 | 0.1 | 0.76 |  |  |
| C[C@H]1CN(CCc2ccncc2)CC[C@@]1(C)c1cccc(O)c1 | 14 | > 1.25 | 0.054 | 0.099 | > 1.25 |  |  |
| C[C@@H]1CN(CCCc2cccs2)CC[C@]1(C)c1cccc(O)c1 |  |  |  |  |  | 0.0018 | 0.013 |
| C[C@H]1CN(CCCc2cccs2)CC[C@@]1(C)c1cccc(O)c1 (stereo in doubt; 41) [listing 1 of 2 here] |  | 0.3 |  |  |  |  |  |
| C[C@H]1CN(CCCCc2ccccc2)CC[C@@]1(C)c1cccc(O)c1 | 4.1 | > 1.25 |  |  | 0.28 | 0.002 |  |
| CC(CCCN1CC[C@@](C)(c2cccc(O)c2)[C@@H](C)C1)c1ccccc1 (some centres undefined) | 8.4 | 0.91 | 0.063 | 0.1 | 0.25 |  |  |
| CCCCCCN1CC[C@@](C)(c2cccc(O)c2)[C@@H](C)C1 | 0.7 | 0.11 |  |  | 0.052 | 0.00029 |  |
| Cc1ccc(CCN2CC[C@@](C)(c3cccc(O)c3)[C@@H](C)C2)cc1 | 11 | > 1.25 | 0.052 | 0.095 | > 1.25 |  |  |
| CCCCCN1CC[C@@](C)(c2cccc(O)c2)[C@@H](C)C1 | 0.69 |  |  |  | 0.37 | 0.0043 |  |
| C[C@H]1CN(C)CC[C@@]1(C)c1cccc(O)c1 | > 10 |  |  |  | 0.74 | 0.08 | 0.833 |
| COc1ccccc1CCCN1CC[C@@](C)(c2cccc(O)c2)[C@@H](C)C1 | 2.2 | > 0.64 |  |  | 0.18 | 0.00095 |  |
| C[C@H]1CN(CCCc2cccs2)CC[C@@]1(C)c1cccc(O)c1 (stereo in doubt; 42) [listing 1 of 2 here] |  | 0.25 |  |  | 0.03 |  |  |
| C[C@H]1CN(CCCc2cccs2)CC[C@@]1(C)c1cccc(O)c1 (stereo in doubt; 41) [listing 2 of 2 here] |  |  |  |  |  | 0.00056 | 0.0061 |
| C[C@@H]1CN(CCC(=O)c2ccccc2)CC[C@]1(C)c1cccc(O)c1 |  |  |  |  |  | 0.012 | 0.318 |
| Cc1cccc(CCCN2CC[C@@](C)(c3cccc(O)c3)[C@@H](C)C2)c1 | 10 | > 0.32 |  |  | > 1.25 | 0.0028 |  |
| C[C@H]1CN(CCC(O)c2cccs2)CC[C@@]1(C)c1cccc(O)c1 (some centres undefined) | 1.4 | 0.14 |  |  | 0.07 | 0.0005 | 0.0117 |
| Cc1cccc(CCN2CC[C@@](C)(c3cccc(O)c3)[C@@H](C)C2)c1 | 5.7 | 0.95 | 0.083 | 0.1 | 0.27 |  |  |
| C[C@H]1CN(CCCOc2ccccc2)CC[C@@]1(C)c1cccc(O)c1 | 8.4 | > 1.25 |  |  | > 1.25 | 0.001 | 0.061 |
| C[C@H]1CN(CCCc2cccs2)CC[C@@]1(C)c1cccc(O)c1 (stereo in doubt; 42) [listing 2 of 2 here] |  |  |  |  |  | 0.0002 | 0.0033 |

| Compound | AD50 [1] [mg/kg] | AD50 [2] [mg/kg] | Ki [3] [µM] | Ki [4] [µM] | AD50 [5] [mg/kg] | Ki [6] [µM] | Ki [7] [µM] |
| --- | --- | --- | --- | --- | --- | --- | --- |
| Cc1ccccc1CCCN1CC[C@@](C)(c2cccc(O)c2)[C@@H](C)C1 | 1.4 | 0.09 |  |  | 0.05 | 0.00062 | 0.0089 |
| C[C@H]1CN(CCc2ccccc2)CC[C@@]1(C)c1cccc(O)c1 | 1.8 | 1.4 |  |  | 0.16 |  |  |
| C[C@H]1CN(CC(O)c2ccccc2)CC[C@@]1(C)c1cccc(O)c1 (some centres undefined) | 6.9 | 11.8 | 0.048 | 0.097 | 2.4 |  |  |
| C[C@H]1CN(CCCc2ccccc2)CC[C@@]1(C)c1cccc(O)c1 | 1.1 |  |  |  | 2.4 | 0.00069 | 0.015 |
| CCCCCCCN1CC[C@@](C)(c2cccc(O)c2)[C@@H](C)C1 |  |  |  |  |  | 0.00062 |  |
| C[C@H]1CN(CCc2cccc3ccccc23)CC[C@@]1(C)c1cccc(O)c1 | > 5 | 0.51 | 0.0011 |  | 0.08 |  |  |
| C[C@H]1CN(CC2CC2)CC[C@@]1(C)c1cccc(O)c1 |  | 6.1 |  |  | 1.3 | 0.021 |  |
| C[C@H]1CN(CCc2cccs2)CC[C@@]1(C)c1cccc(O)c1 | 3.8 | 0.25 |  |  | 0.25 | 0.0053 |  |
| C[C@H]1CN(Cc2ccco2)CC[C@@]1(C)c1cccc(O)c1 |  | 1.35 |  |  | 0.71 | 0.0058 | 0.071 |
| C[C@H]1CN(Cc2ccccc2)CC[C@@]1(C)c1cccc(O)c1 | 2.5 | 0.45 | 0.065 | 0.089 | 0.29 |  |  |
| C[C@H]1CN(CCc2ccccc2Cl)CC[C@@]1(C)c1cccc(O)c1 | 3.4 | 0.51 |  |  | 0.31 | 0.0035 |  |
| C[C@H]1CN(CCc2cccc(F)c2)CC[C@@]1(C)c1cccc(O)c1 | 1.4 | 0.84 | 0.0032 |  | 0.14 |  |  |
| C=CCN1CC[C@@](C)(c2cccc(O)c2)[C@@H](C)C1 |  | > 10 |  |  | 1.3 | 0.016 | 0.313 |
| C[C@H]1CN(CCCCc2cccs2)CC[C@@]1(C)c1cccc(O)c1 | 3.3 | 0.43 | 0.023 | 0.069 | 0.16 |  |  |
| C[C@H]1CN(CCCc2ccsc2)CC[C@@]1(C)c1cccc(O)c1 |  |  | 0.00026 |  |  |  | 0.01 |
| C[C@H]1CN(Cc2ccoc2)CC[C@@]1(C)c1cccc(O)c1 | 3.8 | 0.71 | 0.082 | 0.1 | 0.4 |  |  |
| CCN1CC[C@@](C)(c2cccc(O)c2)[C@@H](C)C1 |  | > 1.25 |  |  | > 1.25 | 0.052 | 0.018 |
| C[C@H]1CN(CCC(=O)c2cccs2)CC[C@@]1(C)c1cccc(O)c1 |  |  |  |  |  | 0.0015 | 0.015 |
| C[C@H]1CN(CCCc2ccco2)CC[C@@]1(C)c1cccc(O)c1 |  | 0.26 |  |  | 0.08 | 0.0014 | 0.014 |
| C[C@H]1CN(CCC(O)c2ccccc2)CC[C@@]1(C)c1cccc(O)c1 (some centres undefined) |  |  |  |  |  | 0.00096 | 0.0125 |
| C[C@H]1CN(CCC(=O)c2ccccc2)CC[C@@]1(C)c1cccc(O)c1 (stereo in doubt; 8) |  |  |  |  |  | 0.0036 | 0.163 |
| C[C@H]1CN(CCc2cccc(Cl)c2)CC[C@@]1(C)c1cccc(O)c1 | 3.6 | 0.38 |  |  | 0.44 | 0.0003 |  |

Source: ChEMBL document CHEMBL1126828, “Structure-activity relationships of trans-3,4-dimethyl-4-(3-hydroxyphenyl)piperidine antagonists for mu- and kappa-opioid receptors” (J Med Chem, 1993)
